Laboratory results reported in ChEMBL document CHEMBL3244072, “Synthesis and antiviral and enzymatic studies of certain 3-deazaguanines and their imidazolecarboxamide precursors” (J Med Chem, 1978).
Active and inactive are the calls of the source. The calls are words filed in the database; no cut-off is given here.

What was measured:
[1] = system: Trichophyton mentagrophytes; experiment: Antimicrobial activity against Trichophyton mentagrophytes at 0.4 umol/mL by broth microdilution method; type: functional, organism-based
Outline: (§1)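 Broth dilution in defined medium against clinical isolates of each organism.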

[2] = system: Pseudomonas aeruginosa; experiment: Antimicrobial activity against Pseudomonas aeruginosa at 0.4 umol/mL by broth microdilution method; type: functional, organism-based; outline: as §1
[3] = system: Epidermophyton floccosum; experiment: Antimicrobial activity against Epidermophyton floccosum at 0.4 umol/mL by broth microdilution method; type: functional, organism-based; outline: as §1
[4] = system: Microsporum canis; experiment: Antimicrobial activity against Microsporum canis at 0.4 umol/mL by broth microdilution method; type: functional, organism-based; outline: as §1
[5] = system: Staphylococcus aureus; experiment: Antimicrobial activity against Staphylococcus aureus at 0.4 umol/mL by broth microdilution method; type: functional, organism-based; outline: as §1
[6] = system: Candida albicans; experiment: Antimicrobial activity against Candida albicans at 0.4 umol/mL by broth microdilution method; type: functional, organism-based; outline: as §1
[7] = system: Human respirovirus 3; experiment: Antiviral activity against Parainfluenza virus 3 infected in human KB cells assessed as inhibition of virus-induced cytopathic effect after 72 hrs relative to control; type: functional, organism-based
Outline: (§2)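 Cell monolayers (18-24 h) infected with 320 CCID50 of virus; compound added within 15 min at half-log dilutions from 1000 to 1 μg/mL. After 72 h at 37 °C, CPE and cytotoxicity scored microscopically (0-4). Virus rating = sum of (control CPE − treated CPE) over drug levels, halved at any level showing toxicity.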

[8] = system: KB; experiment: Antiviral activity against Rhinovirus type 13 infected in human KB cells assessed as inhibition of virus-induced cytopathic effect after 72 hrs relative to control; type: functional, cell-based; conditions: Human rhinovirus A13; outline: as §2
[9] = system: Human alphaherpesvirus 1; experiment: Antiviral activity against HSV1 infected in human KB cells assessed as inhibition of virus-induced cytopathic effect after 72 hrs relative to control; type: functional, organism-based; outline: as §2
[10] = system: Human alphaherpesvirus 2; experiment: Antiviral activity against HSV2 infected in human KB cells assessed as inhibition of virus-induced cytopathic effect after 72 hrs relative to control; type: functional, organism-based; outline: as §2
[11] = system: Ehrlich; experiment: Inhibition of adenine nucleotide biosynthesis in mouse EAC assessed as [14C]hypoxanthine incorporation at 1 mM after 60 mins by TLC analysis; type: functional; conditions: 1 h
Outline: (§3)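 Ehrlich ascites tumor cells (about 6 × 10^6 cells/mL) preincubated 20 min at 37 °C with or without 1 mM compound. [14C]hypoxanthine (55 μCi/μmol) then added to 0.1 mM final for 60 min. Label in adenine or guanine nucleotides of the acid-soluble fraction measured by TLC; inhibition calculated against untreated cells.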

[12] = system: KB; experiment: Antiviral activity against Adenovirus type 3 infected in human KB cells assessed as inhibition of virus-induced cytopathic effect after 72 hrs relative to control; type: functional, cell-based; conditions: Human adenovirus 3; outline: as §2
[13] = system: Vaccinia virus; experiment: Antiviral activity against Vaccinia virus infected in human KB cells assessed as inhibition of virus-induced cytopathic effect after 72 hrs relative to control; type: functional, organism-based; conditions: Orthopoxvirus vaccinia; outline: as §2
[14] = system: Ehrlich; experiment: Inhibition of guanine nucleotide biosynthesis in mouse EAC assessed as [14C]hypoxanthine incorporation at 1 mM after 60 mins by TLC analysis; type: functional; conditions: 1 h; outline: as §3
[15] = system: Escherichia coli; experiment: Antimicrobial activity against Escherichia coli at 0.0025 to 0.125 umol/mL by broth microdilution method; type: functional, organism-based; outline: as §1
[16] = system: Influenza B virus; experiment: Antiviral activity against Influenza B virus Lee infected in Swiss-Webster mouse assessed as host mean survival days at 40 mg/kg, po qd for 9 days; type: functional, B/Lee/1940
[17] = system: Influenza B virus; experiment: Antiviral activity against Influenza B virus Lee infected in Swiss-Webster mouse assessed as host mean survival days at 10 mg/kg, po qd for 9 days; type: functional, B/Lee/1940
[18] = molecular target: Bifunctional purine biosynthesis protein ATIC (Homo sapiens) (UniProt P31939); experiment: Inhibition of Escherichia coli IMP cyclohydrolase (unknown origin) assessed as ratio of compound concentration for 50% inhibition of enzyme activity to 1.7 to 3 x 10^-5 M of substrate concentration
Outline: (§4)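 Enzymes partially purified from Escherichia coli B. Substrate at 1.7-3.0 × 10^-5 M. Value is the ratio of inhibitor concentration giving 50% inhibition to substrate concentration.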

[19] = system: Escherichia coli; experiment: Inhibition of Escherichia coli IMP dehydrogenase assessed as ratio of compound concentration for 50% inhibition of enzyme activity to 1.7 to 3 x 10^-5 M of substrate concentration; outline: as §4
[20] = system: Escherichia coli; experiment: Inhibition of Escherichia coli adenylosuccinate synthetase assessed as ratio of compound concentration for 50% inhibition of enzyme activity to 1.7 to 3 x 10^-5 M of substrate concentration; outline: as §4
[21] = system: Influenza B virus; experiment: Antiviral activity against Influenza B virus Lee infected in Swiss-Webster mouse assessed as host mean survival days at 100 mg/kg, po qd for 9 days; type: functional, B/Lee/1940
[22] = system: Influenza B virus; experiment: Antiviral activity against Influenza B virus Lee infected in Swiss-Webster mouse assessed as host mean survival days at 50 mg/kg, po qd for 9 days; type: functional, B/Lee/1940
[23] = system: Influenza B virus; experiment: Antiviral activity against Influenza B virus Lee infected in Swiss-Webster mouse assessed as host mean survival days at 12.5 mg/kg, po qd for 9 days; type: functional, B/Lee/1940
[24] = system: Influenza B virus; experiment: Antiviral activity against Influenza B virus Lee infected in Swiss-Webster mouse assessed as host mean survival days at 2.5 mg/kg, po qd for 9 days; type: functional, B/Lee/1940

Sequence of Bifunctional purine biosynthesis protein ATIC (Homo sapiens) (P31939 whole entry, looked up): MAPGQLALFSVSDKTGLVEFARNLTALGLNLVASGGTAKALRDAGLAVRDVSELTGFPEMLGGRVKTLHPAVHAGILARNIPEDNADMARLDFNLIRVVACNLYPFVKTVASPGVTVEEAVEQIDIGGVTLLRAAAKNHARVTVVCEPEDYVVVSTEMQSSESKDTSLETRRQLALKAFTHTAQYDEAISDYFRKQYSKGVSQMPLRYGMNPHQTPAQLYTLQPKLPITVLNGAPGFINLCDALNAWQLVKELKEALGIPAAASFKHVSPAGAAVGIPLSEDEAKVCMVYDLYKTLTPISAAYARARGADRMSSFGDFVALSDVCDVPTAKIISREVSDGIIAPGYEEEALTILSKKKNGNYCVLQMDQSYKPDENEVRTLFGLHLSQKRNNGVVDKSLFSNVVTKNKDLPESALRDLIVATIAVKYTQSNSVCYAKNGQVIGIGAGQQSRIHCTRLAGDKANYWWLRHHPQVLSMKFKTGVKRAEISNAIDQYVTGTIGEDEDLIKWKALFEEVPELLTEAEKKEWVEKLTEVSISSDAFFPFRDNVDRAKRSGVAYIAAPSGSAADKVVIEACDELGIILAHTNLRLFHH

SMILES	Activity [1]	Activity [2]	Activity [3]	Activity [4]	Activity [5]	Activity [6]	Activity [7]	Activity [8]	Activity [9]	further results
C[C@H]1O[C@@H](n2cnc(C(N)=O)c2CC#N)[C@H](O)[C@@H]1O	inactive	inactive	inactive	inactive	inactive	inactive	–	–	–	–
C[C@H]1O[C@@H](n2cnc3c(=O)[nH]c(N)cc32)[C@H](O)[C@@H]1O	inactive	inactive	inactive	inactive	inactive	inactive	inactive	inactive	Active	–
NC(=O)c1ncn([C@@H]2O[C@H](CO)[C@@H](O)[C@H]2O)n1 [RIBAVIRIN]	–	–	–	–	–	–	Active	Active	Active	Activity [10]: Active; inhibition at 1000 µM [11]: 14%; Activity [12]: Active; Activity [13]: Active; inhibition at 1000 µM [14]: 65%
Nc1cc2[nH]cnc2c(=O)[nH]1 [DEZAGUANINE]	inactive	inactive	inactive	inactive	inactive	inactive	Active	Active	Active	Activity [10]: Active; inhibition at 1000 µM [11]: 20%; Activity [12]: Active; Activity [13]: Active; Activity [15]: Active; Time [16]: 0.23 days; Time [17]: >0.3 days; inhibition at 1000 µM [14]: 40%
NC(=O)c1ncn([C@@H]2O[C@H](COP(=O)(O)O)[C@@H](O)[C@H]2O)n1	–	–	–	–	–	–	–	–	–	Ratio [18]: 0.46; Ratio [19]: 0.016; Ratio [20]: 160
Nc1cc2ncn([C@@H]3O[C@H](CO)[C@@H](O)[C@H]3O)c2c(=O)[nH]1	–	–	–	–	–	–	–	–	–	Activity [15]: Active
Nc1cc2c(ncn2[C@@H]2O[C@H](COP(=O)(O)O)[C@@H](O)[C@H]2O)c(=O)[nH]1	inactive	inactive	inactive	inactive	inactive	inactive	Active	Active	Active	Activity [10]: Active; Ratio [19]: 0.068; inhibition at 1000 µM [11]: 18%; Activity [12]: Active; Activity [13]: Active; inhibition at 1000 µM [14]: 68%; Ratio [20]: 20
Nc1cc2c(ncn2C2CCCCO2)c(=O)[nH]1 (stereo unspecified)	inactive	inactive	inactive	inactive	inactive	inactive	–	–	–	–
CC(=O)OC[C@H]1O[C@@H](n2cnc(C(N)=O)c2CC#N)[C@H](OC(C)=O)[C@@H]1OC(C)=O	inactive	inactive	inactive	inactive	inactive	inactive	–	–	–	–
COC(=O)c1c(CC#N)ncn1C1CCCCO1 (stereo unspecified)	inactive	inactive	inactive	inactive	inactive	inactive	–	–	–	–
C1=COCCC1	inactive	inactive	inactive	inactive	inactive	inactive	–	–	–	–
N#CCc1c(C(N)=O)ncn1C1CCCCO1 (stereo unspecified)	inactive	inactive	inactive	inactive	inactive	inactive	–	–	–	–
N#CCc1c(C(N)=O)ncn1[C@@H]1O[C@H](CO)[C@@H](O)[C@H]1O	inactive	inactive	inactive	inactive	inactive	inactive	inactive	inactive	Active	Activity [10]: Active; Time [21]: >0.3 days; Time [22]: 0.118 days; inhibition at 1000 µM [11]: 6%; Activity [13]: inactive; Time [23]: >0.3 days; inhibition at 1000 µM [14]: 11%
CN(C)/C=N/c1cc2c(ncn2[C@@H]2O[C@H](CO)[C@@H](O)[C@H]2O)c(=O)[nH]1	inactive	inactive	inactive	inactive	inactive	inactive	–	–	–	–
Nc1cc2c(ncn2[C@@H]2O[C@H](CO)[C@@H](O)[C@H]2O)c(=O)[nH]1	inactive	inactive	inactive	inactive	inactive	inactive	Active	Active	Active	Activity [10]: Active; inhibition at 1000 µM [11]: 24%; Activity [12]: Active; Activity [13]: Active; Time [24]: 0.118 days; Time [16]: >0.3 days; Time [17]: >0.3 days; inhibition at 1000 µM [14]: 38%
Nc1cc2ncn(C3CCCCO3)c2c(=O)[nH]1 (stereo unspecified)	inactive	inactive	inactive	inactive	inactive	inactive	inactive	Active	Active	–
COC(=O)c1ncn([C@@H]2O[C@H](C)[C@@H](OC(C)=O)[C@H]2OC(C)=O)c1CC#N	inactive	inactive	inactive	inactive	inactive	inactive	–	–	–	–
C[C@H]1O[C@@H](n2cnc3cc(N)[nH]c(=O)c32)[C@H](O)[C@@H]1O	inactive	inactive	inactive	inactive	inactive	inactive	–	–	–	–
COC(=O)c1c(CC#N)ncn1[C@@H]1O[C@H](C)[C@@H](OC(C)=O)[C@H]1OC(C)=O	inactive	inactive	inactive	inactive	inactive	inactive	–	–	–	–
CC(=O)O[C@@H]1O[C@H](C)[C@@H](OC(C)=O)[C@H]1OC(C)=O	inactive	inactive	inactive	inactive	inactive	inactive	–	–	–	–
CC(=O)Nc1cc2c(ncn2[C@@H]2O[C@H](COC(C)=O)[C@@H](OC(C)=O)[C@H]2OC(C)=O)c(=O)[nH]1	inactive	inactive	inactive	inactive	inactive	inactive	–	–	–	–
COC(=O)c1ncn(C2CCCCO2)c1CC#N (stereo unspecified)	inactive	inactive	inactive	inactive	inactive	inactive	–	–	–	Time [23]: >0.3 days
CC(=O)Nc1cc2[nH]cnc2c(=O)[nH]1	inactive	inactive	inactive	inactive	inactive	inactive	–	–	–	–
